Reference: ChEMBL document CHEMBL4699650, “SAR Investigation and Discovery of Water-Soluble 1-Methyl-1,4-dihydroindeno[1,2-c]pyrazoles as Potent Tubulin Polymerization Inhibitors” (J Med Chem, 2020)

How the values were obtained:
[1] = Inhibition of porcine brain tubulin polymerization measured every 60 sec for 60 mins in presence of GTP by fluorescence assay; set-up: species or system Sus scrofa
Outline: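 Fluorescence kit assay using 2 mg/mL porcine brain tubulin with 2 mM MgCl₂, 0.5 mM EGTA, 1 mM GTP and 15% glycerol. Compound at various concentrations preincubated 1 min at 37 °C before adding the tubulin mix. Read at ex 355/em 460 nm every 60 s for 60 min. IC50 is the concentration giving 50% inhibition at 60 min; mean ± SD of ≥3 independent experiments.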

[2] = target: Tubulin beta (Homo sapiens) (UniProt P68371+Q9H4B7+Q13509+P04350+Q3ZCM7+P07437+Q13885+Q9BVA1+Q9BUF5+A6NNZ2); assay: Inhibition of N,N'-Ethylenebis(iodoacetamide) binding to beta-tubulin in human HepG2 cells assessed as reduction in EBI/beta-tubulin adduct formation preincubated for 2 hrs followed by EBI addition and measured after 1.5 hrs by Western blot analysis; type: cell-based; settings: dose microM 0.2-25, time 3.5 hrs
Outline: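 HepG2 seeded 5 × 10⁵ cells/well, adhered overnight. […] Lysate protein (20 μg) run on 10% polyacrylamide gel on ice and transferred to PVDF. Probed with anti-β-tubulin 16 h at 4 °C, then HRP secondary. Chemiluminescence detection.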

HepG2 [3] = assay: Induction of cell cycle arrest in human HepG2 cells assessed as accumulation in G1 phase at 5 nM incubated for 24 hrs by propidium iodide staining based flow cytometry (reference value: 60.76%); type: functional
HepG2 [4] = assay: Induction of cell cycle arrest in human HepG2 cells assessed as accumulation in S phase at 10 nM incubated for 24 hrs by propidium iodide staining based flow cytometry (reference value: 26.65%); type: functional
HepG2 [5] = assay: Induction of cell cycle arrest in human HepG2 cells assessed as accumulation in G2/M phase at 10 nM incubated for 24 hrs by propidium iodide staining based flow cytometry (reference value: 12.59%); type: functional
HepG2 [6] = assay: Induction of cell cycle arrest in human HepG2 cells assessed as accumulation in G2/M phase incubated for 24 hrs by propidium iodide staining based flow cytometry; type: functional; settings: dose nM 5-20, time 24.0 hrs
HepG2 [7] = assay: Induction of apoptosis in human HepG2 cells assessed as late apoptotic cells at 5 nM incubated for 12 hrs by Annexin V-PE and 7-AAD staining based flow cytometry (reference value: 2.79%); type: functional
Outline: (§1)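 HepG2 cells seeded at 3 × 10⁵ cells/well, adhered overnight, exposed at 5, 10 or 20 nM for 12 or 24 h. Harvested into Annexin V binding buffer and stained with annexin V-PE and 7-AAD for 15 min at room temperature in the dark, then analysed by flow cytometry. Gates: live (−/−), early apoptotic (+/−), late apoptotic (+/+), necrotic (−/+).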

HepG2 [8] = assay: Induction of apoptosis in human HepG2 cells assessed as early apoptotic cells at 20 nM incubated for 12 hrs by Annexin V-PE and 7-AAD staining based flow cytometry (reference value: 4.52%); type: functional; outline: as §1
HepG2 [9] = assay: Induction of apoptosis in human HepG2 cells assessed as necrotic cells at 5 nM incubated for 24 hrs by Annexin V-PE and 7-AAD staining based flow cytometry (reference value: 0.34 %); type: functional; outline: as §1
HepG2 [10] = assay: Induction of apoptosis in human HepG2 cells assessed as late apoptotic cells at 5 nM incubated for 24 hrs by Annexin V-PE and 7-AAD staining based flow cytometry (reference value: 2.33 %); type: functional; outline: as §1
HepG2 [11] = assay: Induction of apoptosis in human HepG2 cells assessed as live cells at 5 nM incubated for 24 hrs by Annexin V-PE and 7-AAD staining based flow cytometry (reference value: 93.2%); type: functional; outline: as §1
HepG2 [12] = assay: Induction of apoptosis in human HepG2 cells assessed as late apoptotic cells at 20 nM incubated for 24 hrs by Annexin V-PE and 7-AAD staining based flow cytometry (reference value: 2.33 %); type: functional; outline: as §1
HepG2 [13] = assay: Induction of apoptosis in human HepG2 cells assessed as decrease in Bcl-2 expression incubated for 24 hrs by Western blot analysis; type: functional, cell-based; settings: dose nM 2.5-20, time 24.0 hrs
Outline: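 Lysates (20 μg protein) separated by 10% PAGE and blotted to PVDF. Probed for Bax, Bcl-2, cleaved caspase-3 and cleaved PARP, detected by ECL and quantified by densitometry.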

HepG2 [14] = assay: Antitumor activity against human HepG2 cells xenografted in iv dosed Balb/c nude mouse assessed as tumor growth inhibition administered every 2 days for 21 days; type: functional, organism-based; settings: time 21.0 day
Outline: (§2)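 Nude mice received 200 μL PBS containing HepG2 at 1 × 10⁷ cells/mL subcutaneously in the right armpit. Randomised at 90 mm³ tumour volume, five per group. Compound given iv as a 2.0 mg/mL solution in distilled water, 5 or 10 mg/kg every two days for 21 days, with a water vehicle group. Tumour volume (L × W²/2) and body weight recorded every 3 days. Inhibition = (1 − RTV treated/RTV vehicle) × 100%.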

HepG2 [15] = assay: Antitumor activity against human HepG2 cells xenografted in Balb/c nude mouse assessed as reduction in tumor volume at 10 mg/kg, iv administered every 2 days for 21 days and measured at 3 days interval during compound dosing; type: functional; set-up: scale not given: the % may be the effect or the level left; settings: time 21 day; outline: as §2

## CCOc1cccc(Nc2nn(C)c3c2Cc2cc(OCC)c(OCCCN)cc2-3)c1
[1]
  IC50: 3.7 µM
[2]
  inhibition: Dose-dependent effect
HepG2 [3]
  Activity: 49.56%
HepG2 [4]
  Activity: 26.85%
HepG2 [5]
  Activity: 56.07%
HepG2 [6]
  Activity: Dose-dependent effect
HepG2 [7]
  Activity: 3.53%
HepG2 [8]
  Activity: 14.5%
HepG2 [9]
  Activity: 0.32%
HepG2 [10]
  Activity: 4.33%
HepG2 [11]
  Activity: 85.6%
HepG2 [12]
  Activity: 10.7%
HepG2 [13]
  Activity: Dose-dependent effect
HepG2 [14]
  Activity: Dose-dependent effect
HepG2 [15]
  Activity: 68%
